From PubChem
Hits are enriched below; roughly 2.8% of the tested compounds scored in any of these assays.
NPY Y1 blocker – blocks the human neuropeptide Y Y1 receptor; HEK293-CNG Y1 cells, membrane potential fluorescence; NPY at EC95, then isoproterenol; inhibition, % at 3.6 µM; 200,000 tested, 1% active; AID 1040;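 active means inhibition above the campaign mean inhibition of all tested compounds plus 3 SD, cut at about 20% in these data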;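 further: 0% = DMSO wells given NPY plus isoproterenol and 100% = isoproterenol alone without NPY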
Target sequence (P25929 whole entry, looked up): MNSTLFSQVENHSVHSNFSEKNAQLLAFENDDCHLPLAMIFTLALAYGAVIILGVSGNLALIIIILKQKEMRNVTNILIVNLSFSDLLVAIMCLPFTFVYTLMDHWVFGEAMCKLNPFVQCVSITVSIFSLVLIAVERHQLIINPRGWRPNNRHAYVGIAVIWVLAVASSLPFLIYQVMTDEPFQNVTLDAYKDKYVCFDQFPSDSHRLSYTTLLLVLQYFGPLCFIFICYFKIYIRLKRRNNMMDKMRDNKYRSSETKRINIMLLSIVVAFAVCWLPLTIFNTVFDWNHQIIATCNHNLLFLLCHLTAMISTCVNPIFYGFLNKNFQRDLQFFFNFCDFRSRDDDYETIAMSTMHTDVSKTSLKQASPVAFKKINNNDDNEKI
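Material: HEK293 cells co-expressing NPY Y1 receptor and cyclic-nucleotide gated channel. Timing: compound incubation 1 h at room temperature, readout 45 min post-stimulation. Signal: fluorescence, membrane potential probe.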
PGE2 EP2 inh – EP2 receptor (human) inhibition | P43116 | C6 glioma cells expressing human EP2, cAMP TR-FRET; cells stimulated with saturating PGE2 | inhibition, % at 25 µM | 260,000 tested, 0.52% active | AID 1422;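 active means percent inhibition above 40 after rounding to a whole number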;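 further: rat C6 glioma host cells with rolipram phosphodiesterase inhibitor present; the protocol text gives 20 µM as final concentration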
Target sequence (P43116 whole entry, looked up): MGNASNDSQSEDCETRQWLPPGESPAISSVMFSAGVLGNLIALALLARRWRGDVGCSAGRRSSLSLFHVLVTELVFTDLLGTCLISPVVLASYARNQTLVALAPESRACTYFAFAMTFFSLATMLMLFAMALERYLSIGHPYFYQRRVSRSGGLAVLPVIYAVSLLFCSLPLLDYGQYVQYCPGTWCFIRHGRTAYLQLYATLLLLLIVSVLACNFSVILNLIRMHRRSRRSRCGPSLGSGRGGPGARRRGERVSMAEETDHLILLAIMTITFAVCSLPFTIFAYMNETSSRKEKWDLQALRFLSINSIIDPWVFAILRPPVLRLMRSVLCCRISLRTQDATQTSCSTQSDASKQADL
NPY-Y2 antag – antagonists of human neuropeptide Y receptor Y2; P49146; NPY-Y2 expressing cells, antagonist mode; inhibition, % at 2.7 µM; 140,000 tested, 0.99% active; AID 793;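 further: 0% = vehicle with agonist challenge and 100% = reference antagonist with challenge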
EP2 modulator – EP2 receptor (human) modulation | EP2-expressing cells, cAMP HTRF FRET, PGE2 co-stimulation | induction, % at 25 µM | 260,000 tested, 0.83% active | AID 940;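 active means compounds whose cAMP rise, as percent of the full-agonist control response, exceeds 60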;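 further: rat C6 glioma line stably carrying human EP2 under a CMV promoter; the protocol text gives 20 µM as final concentration; 100% = response of wells given 1 µM PGE2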
NPY-Y1 PAM-ag – potentiators or agonists of human neuropeptide Y receptor Y1. activation, % at 3.6 µM. NPY-Y1 expressing cells, potentiator/agonist activation. AID 1304. 220,000 tested, 0.37% active. P25929; in the data active means activation above about 33%, passing the limit was not always enough;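 further: cells stimulated with NPY at EC10 then isoproterenol at EC100; 0% = low agonist plus stimulus and 100% = saturating agonist plus stimulus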
NPY2 pot ag – potentiators or agonists of human neuropeptide Y receptor Y2. P49146. AID 1359. 220,000 tested, 0.45% active. cells expressing NPY-Y2, potentiator/agonist read-out. activation, % at 3.6 µM; in the data active means activation above about 27%;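 further: cells stimulated with NPY near EC25 plus isoproterenol at EC100; 0% = vehicle plus submaximal agonist and 100% = vehicle plus saturating agonist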
NPY-Y1 ant conf – human NPY-Y1 antagonism, confirmation | AID 1254 | 1,200 tested, 21% active | shares compounds with NPY Y1 blocker | HEK293-CNG NPY-Y1, membrane potential fluorescence, cAMP; NPY challenge against isoproterenol-raised cAMP | inhibition, % at 3.6 µM; in the data active means inhibition above about 20%;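 further: 0% = vehicle with agonist plus stimulus and 100% = stimulus alone without agonist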
NPY-Y2 antag ct – antagonizes human NPY-Y2, counter-screen to NPY-Y1 antagonists; shares compounds with NPY Y1 blocker; 1,200 tested, 28% active; HEK293 NPY-Y2 CNG membrane potential fluorescence, antagonism; cells given NPY, then isoproterenol; inhibition, % at 3.6 µM;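 further: 0% = DMSO with agonist challenge and 100% = reference antagonist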
Starred values were filed as active, the others as inactive; · = no result shown. Unless noted, no stated cut-off is given here; in the data, active means inhibition above about 17%; inactive means the rest.

SMILES	NPY Y1 blocker	PGE2 EP2 inh	NPY-Y2 antag	EP2 modulator	NPY-Y1 PAM-ag	NPY2 pot ag	NPY-Y1 ant conf	NPY-Y2 antag ct
O=C1CCC(C(=O)OCC(=O)C23CC4CC(CC(C4)C2)C3)N1 (centres undefined)	23.4*	11.8	-0.5	23.6	22.1	-1.7	-2.2	0.6
CC(C(=O)Nc1c2c(cc3c1CCC3)CCC2)N1CCCC1 (centres undefined)	20.2*	8.6	9.5	5.3	-36.7	-14.8	12.6	7.6
CC(C)Cn1cc(C(=O)NCc2cccs2)c2c3ccccc3n(C)c2c1=O	21.0*	9.8	15.6	-14.3	-2.4	1.7	4.0	5.4
COc1cc2c3cc1Oc1cc(ccc1O)C[C@@H]1c4c(cc(OC)c(O)c4Oc4ccc(cc4)C[C@@H]3N(C)CC2)CC[N+]1(C)C	·	4.2	·	2.7	·	·	·	·
Cc1nc(SCC(=O)NCc2ccc3c(c2)OCO3)c(C#N)c2c1CCCC2	20.7*	10.7	13.1	-0.3	-26.0	1.5	4.0	9.6
Cc1ccc(C(C)C)c(OCc2nn(CC(=O)c3ccc(Cl)cc3)c3[n+]2CCCCC3)c1	35.0*	1.6	·	37.5	-36.7	-13.2	19.3	17.7*
CC(C)(C)c1ccc(CSc2nnc(-c3ccccn3)n2Cc2ccco2)cc1	21.1*	·	16.1	9.6	-16.4	-15.8	6.7	12.9
Cc1ccccc1NC1=C(Cl)C(=O)N(C2CCCCC2)C1=O	22.0*	20.3	2.7	-20.6	-13.9	7.3	7.4	0.9
Cc1cccc(NC(=O)CSc2nc3ccccc3[nH]2)c1	·	4.7	·	-37.8	·	·	·	·
CC(C)(C)c1ccc(Cn2c(=N)n(CC(O)c3ccco3)c3ccccc32)cc1 (centres undefined)	47.0*	5.0	·	-50.9	-7.5	-19.8	21.6*	30.8*
CCc1ccc(-c2nc(CN3CCC(C(=O)NCCc4ccc(OC)c(OC)c4)CC3)c(C)o2)cc1	28.1*	2.3	13.2	-3.7	-56.1	-24.7	4.3	16.4
CCN(CC)CCN(Cc1cc2ccc(C)c(C)c2[nH]c1=O)C(=S)NCc1ccco1	27.1*	8.1	·	-25.9	-19.9	-31.2	14.6	15.5
COc1ccc(/C=N/NC(=O)c2ccccc2OCc2ccccc2)c(OC)c1	24.8*	4.3	·	41.2	-41.3	-64.3	7.5	14.5
COc1ccc(-c2nc3ccccn3c2CN2CCN(c3ccccc3F)CC2)cc1	30.0*	7.8	·	54.4	-71.4	-5.7	26.6*	20.7*
CC1CC(C)C[N+](=C2C=C(N3CCCC3)CC(C)(C)C2)C1 (centres undefined)	42.1*	7.0	·	-44.1	-10.2	15.4	30.7*	12.8
CCn1cc(CN(CCCN2CCOCC2)Cc2ccc(C)o2)c(C)n1	·	9.6	·	15.8	·	·	·	·
c1ccc(N2CCN(c3nnnn3-c3ccccc3)CC2)cc1	8.2	1.5	2.5	-3.6	-11.7	0.7	·	·
Clc1ccc2nc(N3CCNCC3)nc(-c3ccccc3)c2c1	25.9*	10.9	8.2	·	-79.9	-9.9	18.9	19.8*
NNC(=O)CN1C(c2ccc(Br)cc2)=Nc2ccc(Br)cc2C1c1ccccc1 (centres undefined)	6.4	9.6	1.7	5.0	-6.4	-3.4	·	·
Cc1noc(C)c1C(=O)Nc1ccc(CCC2CCN(C(C)C)CC2C)cc1 (centres undefined)	·	·	·	-22.9	·	·	·	·
CC(C)n1cc(NC(=O)c2cc(-c3ccccc3)on2)cn1	23.6*	21.8	9.0	-90.8	-32.6	-26.9	4.6	13.6
C/C=C/Cn1c(N(C)C)nc2c1c(=O)[nH]c(=O)n2C	·	11.3	·	-23.1	·	·	·	·
O=C(O)CCC(=O)N1CCc2cc(S(=O)(=O)NC3CCCC3)ccc21	-2.1	7.8	0.2	8.4	0.6	13.4	·	·
COC(=O)c1c(NC(=O)Cc2cccs2)sc(C(=O)Nc2ccccc2F)c1C	·	11.1	·	-6.3	·	·	·	·
Cc1cc([N+](=O)[O-])ccc1NC(=O)c1ccco1	-2.9	2.1	·	28.6	18.4	-10.6	·	·
SMILES	NPY Y1 blocker	PGE2 EP2 inh	NPY-Y2 antag	EP2 modulator	NPY-Y1 PAM-ag	NPY2 pot ag	NPY-Y1 ant conf	NPY-Y2 antag ct
CCOc1ccc2[nH]c(=O)c(C(c3nnnn3CCOC)N3CCCCCC3)cc2c1 (centres undefined)	·	8.7	·	-24.5	·	·	·	·
Cc1noc(C)c1CSc1nnc(-c2ccccc2F)n1CCc1ccccc1	20.5*	1.8	12.0	1.8	-15.5	9.3	4.5	3.7
CCC(C)Nc1nc(N)c([N+](=O)[O-])c(Nc2cc(OC)ccc2OC)n1 (centres undefined)	·	4.3	·	36.0	-0.5	-5.9	·	·
COc1ccc(N(C)S(=O)(=O)c2ccc(Cl)c(C(=O)NCCc3ccc(Cl)cc3)c2)cc1	29.4*	8.7	·	-23.0	4.8	5.4	9.1	9.5
CC(C)CC1(C)NC(=O)N(CC(=O)Nc2cccc(S(=O)(=O)N(C)c3ccccc3)c2)C1=O (centres undefined)	50.7*	3.0	·	-37.3	-51.9	-20.1	45.9*	50.5*
CC(C)c1ccc(OCc2n[nH]c(=S)n2C)cc1	·	7.1	·	-2.3	·	·	·	·
O=C(Cn1ncc2cccn2c1=O)Nc1cccc(F)c1	·	4.5	·	-43.4	·	·	·	·
COc1ccc(C2c3[nH]c4ccccc4c3CCN2CCCn2cccn2)c(C)c1C (centres undefined)	36.4*	6.7	·	36.6	-15.3	-16.9	18.6	19.6*
COc1ccc(C(=O)NC2CC3CCCC(C2)N3Cc2cccs2)cc1 (centres undefined)	·	17.1	·	-71.8	·	·	·	·
Cc1ccc(OCC(=O)Nc2sc3c(c2C#N)CC(C)(C)NC3(C)C)cc1	22.3*	9.9	·	-71.8	-37.8	-24.4	13.5	6.4
CCN(CC)CCN(Cc1cc2cc(C)cc(C)c2[nH]c1=O)C(=S)NCc1ccco1	21.0*	12.2	10.9	8.0	-81.1	-20.5	13.6	14.3
Cc1ccc2cc(C(c3nnnn3Cc3ccccc3)N3CCCC3)c(=O)[nH]c2c1 (centres undefined)	·	10.3	·	-14.9	·	·	·	·
Clc1cccc(OCCN2CCN(CCOc3cccc(Cl)c3)CC2)c1	21.1*	1.5	10.7	-47.4	-4.8	-3.6	4.9	6.5
O=C(CN1CCC(O)(c2ccc(F)cc2)CC1)c1ccc2c(c1)OCCCO2	·	10.6	·	-53.4	·	·	·	·
C=CCOc1c(Cl)cc(C2C(C#N)=C(N)OC3=C2C(=O)CCC3)cc1OCC (centres undefined)	·	9.6	·	-0.2	·	·	·	·
CN1CCN(c2nc(-c3ccccc3)c3cc(Cl)ccc3n2)CC1	11.5	24.2	14.5	19.1	-50.1	-32.5	·	·
N#CC(C#N)=c1ccc2c(c1)N1C3=C(CCCC3)CC3CCCCC31N=2 (centres undefined)	-5.1	12.1	-1.9	39.4	15.1	-6.2	·	·
Cc1nn(Cc2ccccc2)c(C)c1C(=O)N1CCC2(CC1)NC(=O)c1ccccc1O2	·	8.4	·	-30.6	·	·	·	·
Cc1cc2c(s1)c1cnn(CCc3ccccc3)c(=O)c1n2C	·	·	·	-16.6	·	·	·	·
